Test results reported in PMC4779681 (Journal of immunology (Baltimore, Md. : 1950), 2016).

Experiments:
[1] = test system: OT-I T cells; experiment: Secondary effectors after N4 OVA peptide footpad rechallenge; type: in vivo, mouse; conditions: for CD45RB^hi frequency, secondary effectors: N4 OVA peptide 10 μg per hind foot pad, draining popliteal LN, 5 days later; for CD62L^lo frequency, CD45RB^lo vs CD45RB^hi fraction: CD45RB^lo vs respective CD45RB^hi population
[2] = test system: OT-I T cells; experiment: OT-I primary effector and memory populations after LM-OVA APL infection; type: in vivo, mouse; conditions: for Memory OT-I cells (frequency/number) in pooled secondary lymphoid organs: LM-N4 OVA or LM-V4 OVA infection, week 4-5 post infection, Thy1.1 enrichment; for CD45RB^hi frequency, primary effectors: OT-I in blood, day 7 post LM infection; for CD45RB^hi frequency, memory cells: OT-I in secondary lymphoid tissue, 4 weeks post LM infection; for IL-2 expression by primary effectors: day 7 primary effectors; for Memory phenotype markers CD44, CD127, CD69, Granzyme B: memory OT-I cells primed by LM-OVA APL
Outline: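 OT-I donor cells (1.0 × 10⁴, Thy1.1⁺, in PBS) given i.v. to CD45.1⁺ male hosts; 10⁴ CFU LM-OVA APL i.p. 24 h later. Day 7: blood with RBC lysis, gated CD8⁺CD44^hiThy1.1⁺. Week 4 (day 28–35): spleen plus pooled LNs, anti-Thy1.1 PE/anti-PE bead enrichment. Cytokines by intracellular staining after 5 h at 37 C with 1 μM N4 OVA peptide plus GolgiPlug. Counts by counting beads.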

[3] = test system: OT-I T cells; experiment: In vitro OVA APL OT-I stimulation; type: cell-based, mouse; conditions: for hnRNPLL expression: OT-I cells primed with peptide 3 days in vitro (0.1 μM)
[4] = test system: OT-I T cells; experiment: Sorted Q4 OVA primed OT-I cells transferred and rechallenged with N4 OVA peptide; type: in vivo, mouse; conditions: N4 OVA peptide rechallenge in naïve congenic hosts, day 5, p=0.0012
Outline: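 OT-I splenocytes (3×10⁶) were primed for 3 days with 0.1 μM Q4 OVA peptide, 0.1 μg/mL anti-CD28 and 10 ng/mL IL-2. Dead cells were removed, then cells were cultured overnight in 10 ng/mL IL-15. Live CD8⁺CD44^hiThy1.1⁺ cells were sorted into CD45RB^hi/lo, transferred to naïve congenic hosts and rechallenged with N4 OVA peptide. CD45RB was assessed 5 days later; 2–3 independent experiments.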

[5] = test system: OT-I T cells; type: in vivo, mouse; conditions: vs N4 OVA primed
Outline: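 Memory mice, OT-I-transferred and LM-infected, received full-thickness tail and ear skin grafts expressing N4 OVA on the dorsal thorax 5 weeks post infection. Draining LN OT-I cells were counted with counting beads on day 5 post graft. Fold expansion was taken from day 0 to day 5.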

[6] = test system: OT-I T cells; conditions: between N4 and V4 OVA; cited from earlier work

Sequence	CD45RB^hi frequency, secondary effectors [1] [%]	CD62L^lo frequency, CD45RB^lo vs CD45RB^hi fraction ([1]; secondary effectors)	Memory OT-I cells (frequency/number) in pooled secondary lymphoid organs [2]	CD45RB^hi frequency, primary effectors [2] [%]	CD45RB^hi frequency, memory cells [2] [%]	IL-2 expression by primary effectors [2]	Memory phenotype markers CD44, CD127, CD69, Granzyme B [2]	hnRNPLL expression [3]	also measured
SIINFEKL [N4 OVA]	30.2±3.39	greater frequency	8.0×10^4±3.3×10^4	48.9±2.2	54.7±6.76	similarly low levels of IL-2	high levels of CD44 and CD127, and low levels of CD69 and Granzyme B	increased	Nur77 and CD69 expression, CD45RB^hi vs CD45RB^lo cells ([3]; V4 OVA Tm cells restimulated 5 h with N4 OVA or OVA APL, 0.1 μM): significantly greater in CD45RB^hi cells
SIIQFEKL [Q4 OVA]	–	–	–	–	–	–	–	–	Proliferation of sorted CD45RB^hi vs CD45RB^lo cells [4]: proliferated to a significantly greater number
SIIVFEKL [V4 OVA]	19.6±1.96	greater frequency	1.3×10^3±5.3×10^2	68.7±3.6	79.3±3.4	similarly low levels of IL-2	high levels of CD44 and CD127, and low levels of CD69 and Granzyme B	not induced	PD-1 expression in CD45RB^lo fraction ([1]; secondary effectors): significantly upregulated; IL-2Rβ (CD122) expression ([1]; secondary effectors, CD45RB^lo vs CD45RB^hi): significantly lower; CD62L^lo frequency within CD45RB^lo population ([1]; secondary effectors, V4 OVA vs N4 OVA primed CD45RB^lo): slightly smaller frequency; IFN-γ^+ or TNF^+ frequency, CD45RB^lo vs CD45RB^hi ([1]; secondary effectors, high affinity rechallenge): did not possess greater frequencies; Loss of CD45RB^hi cells relative to resting memory ([1]; secondary effectors, vs N4 OVA primed): significantly greater; IL-2Rα (CD25) expression, CD45RB^lo cells ([1]; vs CD45RB^hi cells and N4 OVA primed CD45RB^lo cells): significantly higher levels; Fold lower frequency of CD8^+ OT-I effectors in blood vs N4 OVA priming ([2]; day 7 post LM infection (10^4 CFU i.p.), 10^4 OT-I transferred): ~ 80 fold; Fold lower frequency of memory OT-I cells vs N4 OVA priming ([2]; secondary lymphoid organs, memory, LM infection): 61 fold; Fold expansion of memory cells post graft ([5]; day 0 to day 5 post N4 OVA skin graft): greater fold expansion; Number of OT-I cells recovered in draining lymph nodes ([5]; day 5 post N4 OVA skin graft): fewer; Range in relative functional avidity [6]: 680 fold
